High-throughput results deposited in PubChem BioAssay by several laboratories.
MC4R ag barr: MC4R agonists recruiting beta-arrestin, primary screen, cell-based, luminescence, agonist arm of biased-ligand search | Melanocortin receptor 4 (Homo sapiens), P32245 | U2OS MC4R beta-arrestin complementation; percent of melanotan II response, DMSO zero | activation, % at 8.9 µM | 360,000 compounds, 0.98% hits;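 active = activation above a per-plate cutoff, the mean activation of sample wells on that plate plus 3 SD, cut at about 8% in these data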
Target sequence (P32245 whole entry, looked up): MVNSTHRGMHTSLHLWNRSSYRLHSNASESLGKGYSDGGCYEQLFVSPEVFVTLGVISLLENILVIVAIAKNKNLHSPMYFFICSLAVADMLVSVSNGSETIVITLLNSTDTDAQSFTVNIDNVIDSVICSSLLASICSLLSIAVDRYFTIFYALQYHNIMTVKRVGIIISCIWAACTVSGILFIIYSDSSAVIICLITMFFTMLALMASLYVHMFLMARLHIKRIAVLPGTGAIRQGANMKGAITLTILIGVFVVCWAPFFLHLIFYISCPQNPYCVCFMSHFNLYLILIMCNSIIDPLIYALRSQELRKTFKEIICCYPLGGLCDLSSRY
Efflux pump mplx: inhibitors of Candida efflux pumps in yeast, primary screen, S. cerevisiae, Nile Red, multiplex; inhibition, % at 10 µM; S. cerevisiae Candida pump triplex; AID 485275, 2010; 330,000 compounds, 0.44% hits;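 active = plate passing quality check with inhibition over a set limit, or well fluorescence over plate mean plus 4 SD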;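 note: Nile Red retained in pooled yeast measured as flow cytometry median fluorescence; 0% = buffer negative control and 100% = Enniatin B positive control; higher means more Nile Red kept so more efflux inhibition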
MC4R antag cAMP: MC4R antagonists of cAMP signaling, primary screen, cell-based, TR-FRET, antagonist arm of biased-ligand search; inhibition, % at 6.5 µM; 360,000 compounds, 0.48% hits; MC4R-expressing cells, MTII-stimulated cAMP, LANCE TR-FRET; Melanocortin receptor 4 (Homo sapiens), P32245;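 active = inhibition above its plate's cutoff, the mean of tested wells on that plate plus 3 SD, cut at about 29% in these data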;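 note: 0% = Melanotan II alone and 100% = Melanotan II plus saturating MCL0020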
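system = U2OS cells with stable human MC4R expression | also added = Melanotan II challenge after compound preincubation | dosing = one concentration, 6.5 µM nominal | incubation = compound 30 min, challenge 1 h, detection 1 h | measured by = TR-FRET with Eu-cAMP and labeled anti-cAMP, 671 nm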
GalR3 antag: GalR3 antagonists in HEK293 cells, primary screen, cell-based, fluorescence readout; HEK293 GalR3-CNG cAMP membrane potential fluorescence; galR3 body fused to GalR1 C-terminus; 360,000 compounds, 0.44% hits; Galanin receptor type 3 (Homo sapiens), O60755; inhibition, % at 3 µM;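 active = inhibition above the screen-wide average plus 3 SD, cut at about 13% in these data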;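 note: forskolin and galanin both at EC90 stimulate the cells; cAMP rise reported by CNG channel membrane potential dye signal; 0% = forskolin plus galanin with DMSO and 100% = forskolin alone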
Target sequence (O60755 1-299 limits assumed): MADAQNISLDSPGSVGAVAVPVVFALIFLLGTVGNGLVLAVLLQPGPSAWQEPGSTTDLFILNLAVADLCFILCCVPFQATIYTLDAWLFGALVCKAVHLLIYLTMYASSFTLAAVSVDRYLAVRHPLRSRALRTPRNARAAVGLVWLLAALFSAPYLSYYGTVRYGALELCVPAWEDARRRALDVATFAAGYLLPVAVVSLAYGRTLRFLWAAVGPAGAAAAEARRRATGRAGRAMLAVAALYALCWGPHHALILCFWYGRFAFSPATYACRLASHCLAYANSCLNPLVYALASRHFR
TAG inh: inhibitors of triacylglycerol accumulation, primary screen, cell-based, uHTS, fluorescence, H9c2. inhibition, % at 12.5 µM. H9c2 cells, Nile Red lipid (TAG) fluorescence; cells loaded with 200 µM oleic acid. AID 651582, 2012. 230,000 compounds, 0.66% hits;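 active = pattern-corrected inhibition of lipid staining of at least 50% with the nuclear-stain viability signal not falling by more than 50%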;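 note: 0% = DMSO wells and 100% = triacsin C control wells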
Calb FLC: C. albicans growth inhibition with fluconazole, primary screen, CaCi-2 strain, Alamar Blue fluorescence; C. albicans CaCi-2 + fluconazole, 48 h; growth inhibition, % (test concentration not listed); AID 1979, 2009; 300,000 compounds, 0.57% hits;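 active = growth inhibition above about 58% in most replicates, limit read from the data, passing the limit was not always enough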;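 note: all wells also contain fluconazole at 8 µg/ml as a sub-toxic cotreatment; 0% = median of DMSO wells and 100% = median of geldanamycin control wells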
MC4R barr conf: MC4R beta-arrestin agonists, retest, confirmation, cell-based, luminescence, U2OS; 2,400 compounds, 31% hits; AID 602192, 2012; shares compounds with MC4R ag barr; U2OS MC4R beta-arrestin recruitment; scaled DMSO 0%, Melanotan II 100%; activation, % at 8.9 µM;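 active = mean activation across replicates above the hit cutoff set in the earlier primary screen, cut at about 8% in these data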
MOR DOR agonist: agonists of MOR-DOR heterodimerization, counter-screen for MC4R biased agonist project, cell-based, luminescence. shares compounds with MC4R ag barr. U2OS PathHunter beta-arrestin, beta-gal luminescence; percent of deltorphin B response, DMSO zero. activation, % at 9.2 µM. 2,400 compounds, 5.8% hits. AID 602194, 2012;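 active = mean activation across replicates exceeds the hit threshold derived in the earlier primary screen, cut at about 18% in these data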;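 note: 100% = deltorphin B at 0.9 µM final and 0% = DMSO alone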
An asterisk follows results filed as active; ? = inconclusive; . = not tested or not shown. Compounds with a hit are over-represented: about 2.9% of the library has one in this group of screens.

SMILES	MC4R ag barr	Efflux pump mplx	MC4R antag cAMP	GalR3 antag	TAG inh	Calb FLC	MC4R barr conf	MOR DOR agonist
O=C(Nc1ccc(-c2nnc3n2CCCCC3)cc1)c1cc2ccccc2o1	-1.1	-0.2	5.6	-5.3	-14.3	-16.2	.	.
O=C(Nc1cccc([N+](=O)[O-])c1)c1ccc(-c2ccccc2)cc1	39.4*	0.1	8.5	3.8	.	2.8	5.9	24.6*
Cc1noc(C(=O)Nc2ccc3c(c2)OCO3)c1Cl	0.3	-0.1	0.6	0.5	5.9	-0.9	.	.
Cc1cccc(Cl)c1NC(=O)N1CCN(c2ccnc3cc(Cl)ccc23)CC1	0.6	-0.2	12.7	-8.7	6.6	-9.4	.	.
CCCc1c(-c2ccccc2)ncn1Cc1ccccc1OC	.	.	.	-4.4	.	.	.	.
COc1ccc(N(C(=O)c2cnccn2)C(C(=O)NC2CCCCC2)c2ccc(Cl)cc2)cc1 (stereo not given)	0.9	-0.1	2.4	-7.5	2.7	0.7	.	.
Cc1c(C(=O)Nc2cccc([N+](=O)[O-])c2)csc1-c1ccccc1	13.9*	-0.2	2.5	-5.9	.	-11.5	2.1	10.1
CC1(Oc2ccc(Cl)cc2)CCN(Cc2ccc(-c3ccccn3)cc2)C1 (stereo not given)	12.9*	.	3.0	-7.7	-12.0	.	7.2	7.7
COc1ccc(OCC(=O)N/N=C/C(C)=C/c2ccco2)c(Br)c1	18.8*	0.4	17.5	-3.1	.	1.1	-1.0	7.6
CC(=O)Nc1cc(-c2cccc(NS(C)(=O)=O)c2)cn2c(-c3ccccc3)cnc12	11.7*	.	5.3	-5.8	-13.9	.	19.8*	3.8
Clc1ccc(CNCc2cccs2)c(Cl)c1	11.1*	0.3	14.3	-1.4	-0.7	1.2	1.8	4.1
CC(=O)Nc1ccc(NC(=O)CSc2n[nH]c(-c3cccs3)n2)cc1	-2.2	-0.1	0.4	2.3	4.7	-7.2	.	.
NC(Cc1ccc(C(F)(F)F)cc1)c1csc(NC(=O)NCCc2ccccc2)n1 (stereo not given)	14.1*	.	10.4	-4.1	87.8	.	22.1*	18.1*
O=C(COC(=O)C1CCN(c2ccc(C(F)(F)F)cn2)CC1)Nc1cccc(F)c1	12.6*	0.0	8.2	-4.5	8.6	-5.5	-1.8	5.9
COc1ccc(NC(=O)c2cc(Br)ccc2Cl)c([N+](=O)[O-])c1	11.4*	0.1	-0.7	-1.9	-9.7	38.8	4.5	3.6
CCOc1ccccc1CNC(=O)C1CCN(c2nnc(C)c3c(C)n(-c4ccc(C)cc4)nc23)CC1	10.0*	0.1	2.8	-1.4	.	-4.0	3.9	9.2
O=[N+]([O-])c1ccc(/C=C/c2ccc3cccc([N+](=O)[O-])c3n2)cc1	10.0*	0.2	4.4	-1.9	.	-0.2	4.2	7.1
OC(c1ccccc1)(c1ccccc1)C1CCN(CCCOc2ccc(-c3cncnc3)cc2)CC1	.	.	.	-8.9	.	.	.	.
COc1ccc2c(c1)CCc1c(C(=O)Nc3ccn(Cc4ccc(C)cc4)n3)noc1-2	30.1*	0.3	-12.6	-1.8	.	?	36.9*	8.1
CCC(C)c1ccc2oc(-c3ccc(NC(=O)c4ncn[nH]4)cc3)nc2c1 (stereo not given)	-1.4	0.2	-0.6	-4.7	.	64.7	.	.
CC[C@@H]1C(c2ccccc2)=NN(c2ccc(Br)cc2)[C@H]1C(=O)N1CCOC1=O	0.5	0.4	8.6	-1.4	1.7	.	.	.
COc1ccc(Nc2nc(N)c(C(=O)c3ccc(OC)cc3)s2)cc1	1.3	-0.4	-17.7	-5.7	.	45.2	.	.
CC(C)(C)C(=O)Nc1ccc(Sc2ccc([N+](=O)[O-])cc2)cc1	3.7	1.4	14.9	-6.2	.	28.2	.	.
CCOc1ccccc1NC(=O)COC(=O)c1c[nH]c2ccccc12	1.1	.	-11.7	-3.4	-25.0	.	.	.
COc1c(S(=O)(=O)Nc2cccnc2)ccc(Cl)c1Cl	-1.6	0.0	16.8	-0.9	-0.4	-3.8	.	.
SMILES	MC4R ag barr	Efflux pump mplx	MC4R antag cAMP	GalR3 antag	TAG inh	Calb FLC	MC4R barr conf	MOR DOR agonist
O=C(CSc1ccc(C(F)(F)F)cc1[N+](=O)[O-])Nc1ccc2ccccc2c1	11.4*	0.3	-0.8	-3.9	.	1.5	8.1	5.9
Cc1ccc(C)c(NC(=S)NNC(=O)c2csc(C)c2C)c1	-2.1	-0.1	21.0	-3.4	.	-4.8	.	.
COc1cccc(-c2ccc(C#N)c(SCC(=O)NCCc3cccc(Cl)c3)n2)c1	13.0*	0.0	16.1	-2.6	.	2.2	18.0*	20.2*
COc1ccccc1C(=O)Nc1cc(C)c(OCC(=O)N2CCOCC2)c(C)c1	-3.9	-0.1	-1.8	0.0	-1.4	-4.1	.	.
Cc1cccc(NC(=O)c2cccc3c2C(=O)c2ccccc2-3)c1	32.7*	0.0	5.2	-5.2	.	14.6	8.3*	9.0
COc1ccc(NC(=O)c2oc3ccccc3c2C)c(OC)c1	13.7*	-0.1	2.3	-2.9	.	17.6	0.5	5.4
Nc1ccn([C@@H]2O[C@H](C(=O)N[C@H](Cc3ccccc3)C(=O)N3CCC(F)(F)CC3)[C@@H](O)[C@H]2O)c(=O)n1	.	.	.	-5.5	.	.	.	.
O=C(COC(=O)c1ccc(F)cc1F)Nc1ccc(S(=O)(=O)N2CCOCC2)cc1	3.7	.	12.1	-0.6	1.1	.	.	.
Cc1ccc(Sc2nnc(-c3ccccc3)cc2C#N)cc1	13.0*	0.1	4.1	-4.0	-6.9	-8.4	2.8	5.6
Clc1ccc(C2=Nn3c(nnc3-c3cc(-c4ccccc4)n[nH]3)SC2)cc1	40.7*	0.1	-4.9	-4.5	.	25.7	22.7*	7.6
CC(C)CC(N)c1csc(NC(=O)NCCc2ccccc2)n1 (stereo not given)	-1.6	.	-2.7	0.5	18.3	.	.	.
COc1ccccc1-c1cccc2[nH]c3c(c12)CCN1C(=O)[C@H]2[C@H](C)ON(C)[C@H]2C[C@@H]31	.	.	.	-5.6	.	.	.	.
